# GPR7 antagonist: antagonists of human GPR7 (neuropeptides B/W receptor 1). P48145. inhibition, % at 4.4 µM. AID 1861. actives 1.1% (n = 290,000). GPR7-expressing cells, fluorescence antagonist assay; in the data active means inhibition above about 16%, passing the limit was not always enough;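 further: cells stimulated with the agonist NPW; 0% = agonist with vehicle and 100% = vehicle without agonist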
# Target sequence (P48145 whole entry, looked up): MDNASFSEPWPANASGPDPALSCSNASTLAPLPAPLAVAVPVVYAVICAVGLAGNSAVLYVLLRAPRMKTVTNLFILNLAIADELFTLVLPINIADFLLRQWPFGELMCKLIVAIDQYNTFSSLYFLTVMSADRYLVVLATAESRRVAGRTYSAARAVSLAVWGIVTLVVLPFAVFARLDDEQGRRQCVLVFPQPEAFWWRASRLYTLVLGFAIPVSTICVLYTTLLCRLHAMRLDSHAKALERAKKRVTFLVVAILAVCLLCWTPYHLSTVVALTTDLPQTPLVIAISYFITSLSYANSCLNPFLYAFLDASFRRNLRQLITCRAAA
# TAAR1 ag: human TAAR1 agonism. actives 0.99% (n = 360,000). Q96RJ0. activation, % at 3 µM. CHO RD-HGA16 TAAR1, Fluo-8 calcium fluorescence; vehicle wells 0%, saturating PEA agonist 100%. AID 624467;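 active means activation above the mean activation of all test compounds in the run plus 3 SD, cut at about 38% in these data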
# Target sequence (Q96RJ0 whole entry, looked up): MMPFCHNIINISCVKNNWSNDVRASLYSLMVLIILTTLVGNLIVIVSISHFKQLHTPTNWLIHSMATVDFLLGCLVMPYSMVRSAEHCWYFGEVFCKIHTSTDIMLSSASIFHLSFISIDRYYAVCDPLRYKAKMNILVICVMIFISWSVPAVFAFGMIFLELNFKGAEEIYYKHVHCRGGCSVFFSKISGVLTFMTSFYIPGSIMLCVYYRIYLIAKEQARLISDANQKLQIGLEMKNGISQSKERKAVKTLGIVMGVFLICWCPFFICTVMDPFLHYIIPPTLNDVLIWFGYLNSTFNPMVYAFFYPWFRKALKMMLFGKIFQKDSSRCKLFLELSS
#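 Repeats: no replicates (n 1) | Material: CHO-derived RD-HGA16 cells with stable Gα16 and human TAAR1 | Technique: Kinetic Fluo-8 calcium fluorescence | Schedule: 17-24 h seeding, 75 min 37 °C dye, 30 min RT | Evaluation: % activation from peak over basal fluorescence ratio, DMSO-to-PEA scaled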
# TAAR1 antagonist: human TAAR1 antagonism. actives 1.5% (n = 360,000). Q96RJ0. inhibition, % at 3 µM. CHO RD-HGA16 TAAR1, Fluo-8 calcium fluorescence, antagonist. AID 624466;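 active means inhibition above a per-plate cutoff, the mean inhibition of test compounds on that plate plus 3 SD, cut at about 49% in these data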;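 further: 0% = DMSO plus EC80 beta-PEA response and 100% = DMSO alone without agonist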
#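 System: CHO RD-HGA16 cells bearing hTAAR1. Reagent: EC80 β-phenethylamine stimulus. Schedule: seeding 17-24 h prior, 75-min 37 °C, 30-min RT dye loading. Signal: Fluo-8 intracellular calcium dye fluorescence, real-time kinetic reads. Read-out: % inhibition from peak post-agonist over basal fluorescence ratio. Benchmarks: vehicle wells and EC80 agonist wells. Replicates: n of 1.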
# CHO parental Ca: counter-screen: ATP calcium response change in parental CHO cells; parental CHO-K1, ATP-induced calcium, Fluo-8 fluorescence; inhibition, % at 5.6 µM; actives 0.63% (n = 330,000); AID 463079;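 active means inhibition above that plate's mean sample inhibition plus 3 SD, cut at about 26% in these data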;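 further: 0% = ATP-challenged DMSO wells and 100% = DMSO wells without ATP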
#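 Assay system: parental CHO cells; Read-out basis: percent inhibition of ATP-evoked calcium rise, normalized to controls; Benchmarks: ATP and no-ATP DMSO wells; Compound dosing: single nominal dose of 5.6 µM per compound; Signal: Fluo-8 calcium dye fluorescence; Also added: ATP as calcium-mobilizing challenge; Repeats: singlicate.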
# OX1R antag-1: OX1R (human) antagonism. AID 485270. OX1R-expressing cells, FRET antagonist read-out. inhibition, % at 6.6 µM. actives 1.8% (n = 330,000). O43613; in the data active means inhibition mostly above about 38%, no sharp cut-off; inactive means mostly below about 40%;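 further: 0% = agonist challenge alone and 100% = reference antagonist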
# OX1R antag-2: antagonists of human orexin 1 receptor; O43613; AID 434989; inhibition, % at 5 µM; actives 0.43% (n = 330,000); CHO/OX1R cells, Fluo-8 calcium fluorescence, orexin A;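 active means inhibition above its plate's threshold, mean inhibition of all tested compounds on the plate plus 3 SD, cut at about 37% in these data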;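 further: 0% = orexin A challenge wells and 100% = SB-334867-A antagonist wells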
# OX1R HTRF conf: confirmation of human orexin 1 receptor antagonists, HTRF format | shares compounds with OX1R antag-1 | OX1R-expressing cells, HTRF antagonist assay | inhibition, % at 6.6 µM | actives 49% (n = 1,800) | AID 492964; in the data active means inhibition above about 55%;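 further: CHO cells expressing OX1R stimulated with orexin A at about EC80; 0% = agonist challenge alone and 100% = reference antagonist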
# CHO-K1 HTRF: counter-screen: parental CHO-K1 HTRF response. shares compounds with OX1R antag-1. parental CHO-K1 cells, HTRF counterscreen. AID 493232. inhibition, % at 6.6 µM. actives 48% (n = 1,800); in the data active means inhibition above about 17%;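 further: 0% = agonist challenge with vehicle and 100% = vehicle alone without agonist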
# Numbers without * were called inactive; x = no result shown; ! = not confirmed by another sample. Rows were chosen to be rich in hits. Some 4.6% of all compounds tested hit in one or more screens of this group.
SMILES,GPR7 antagonist,TAAR1 ag,TAAR1 antagonist,CHO parental Ca,OX1R antag-1,OX1R antag-2,OX1R HTRF conf,CHO-K1 HTRF
Cc1c(NC(=O)C(C)OC(=O)c2ccc([N+](=O)[O-])s2)c(=O)n(-c2ccccc2)n1C (stereo not given),-9,3,-2,3,118*,-11,71*,81*
O=C(c1ccc2c(c1)C(=O)N(CCCO)C2=O)c1ccc2c(c1)C(=O)N(CCCO)C2=O,-10,16,43,-15,149*,-16,56*,67*
CC1=CC(=NOC(=O)/C=C/c2ccccc2)C=C(C)C1=O,-17,15,-7,-9,82*,3,29,3
O=C(CN(c1cccc([N+](=O)[O-])c1)S(=O)(=O)c1ccccc1)NCc1ccccc1,2,11,12,-20,35,-17,x,x
CCOc1ccccc1NC(=S)NNS(=O)(=O)c1c(C)cc(C)cc1C,-3,1,-15,-3,97*,-13,26,4
CCCN1Cc2cccc(C(=O)NC(CC(=O)OCC)c3ccc(OC(C)C)cc3)c2C1=O (stereo not given),-20,1,16,-17,30,-12,x,x
Cc1c(/C=C/C(=O)c2cccs2)cnn1C,-15,3,-11,-15,103*,10,62*,15
COC(=O)C1=C(N)OC2=C(C(=O)CC(C)(C)C2)C1c1ccoc1 (stereo not given),-2,10,-5,-3,14,-2,x,x
O=C1SCCC1NS(=O)(=O)c1ccc([N+](=O)[O-])cc1 (stereo not given),-2,1,-19,-11,96*,-7,28,24*
CC(=O)c1ccc(OCC(=O)Nc2c(C)nn(-c3ccccc3)c2C)cc1,x,9,16,-8,91*,-8,27,7
Cc1cc(C)c[n+](-c2nc3ccccc3nc2C(=C=[N-])C#N)c1,-9,1,-2,0,84*!,3,32,33*
O=C1NC(=S)N/C1=C/c1cccc([N+](=O)[O-])c1,1,6,5,-11,93*,-5,31,40*
CCc1nc2ccc(C(=O)Nc3cccc(OCC(=O)N(C)C)c3)cn2c1N(CC)CCOC,x,9,2,x,x,x,x,x
O=C1C(NS(=O)(=O)c2cccs2)=C(N2CCOCC2)C(=O)c2ccccc21,-8,0,-7,0,86*,6,95*,63*
CCN(Cc1ccccc1)C(=O)c1oc2ccc(S(=O)(=O)N3CCOCC3)cc2c1C,3,5,20,-15,7,-24,x,x
O=C(/C(=N\Nc1ccccc1)Sc1nnnn1-c1ccccc1)c1ccccc1,-8,-1,-17,-22,26,-24,x,x
C/C(=N/NC(=O)CNC(=O)c1cccnc1)c1ccc([N+](=O)[O-])cc1,-7,9,-3,7,90*,-11,52,44*
Cc1cc(OCC(=O)OCC(=O)NC2CCS(=O)(=O)C2)ccc1Cl (stereo not given),x,2,-1,x,x,x,x,x
Cc1ccc2c(c1)-n1c(nc3cc(Cl)ccc3c1=O)C(Cc1ccccc1)NC2=O (stereo not given),x,x,x,-26,-3,-18,x,x
COC(=O)c1c(NC(C)=O)sc(C(=O)Nc2ccccc2C)c1C,-3,-1,-13,-10,4,-14,x,x
CC(C)(CO)Nc1ccc([N+](=O)[O-])cc1[N+](=O)[O-],-4,-1,-14,1,94*,5,34,38*
Cc1c(NC(=O)C(C)c2ccc(CC(C)C)cc2)c(=O)n(-c2ccccc2)n1C (stereo not given),-6,3,-3,-2,13,-5,x,x
O=S(=O)(c1ccc(Cl)cc1)N1CCC(O)(c2cccnc2)CC1,-6,7,1,9,13,2,x,x
CCC(=O)OCCNc1cc(SCCC(=O)OC)c2nonc2c1[N+](=O)[O-],-4,1,-8,-2,84*,-20,59*,78*
O=[N+]([O-])c1c(NCCO)cc(N2CCCCC2)c2nonc12,-5,4,-9,-6,90*,-11,52,39*
SMILES,GPR7 antagonist,TAAR1 ag,TAAR1 antagonist,CHO parental Ca,OX1R antag-1,OX1R antag-2,OX1R HTRF conf,CHO-K1 HTRF
CCOC(=O)[C@]12CCCC=C1N(CCC1=CCCCC1)C(=O)[C@H](CC(=O)NCc1cccs1)C2,x,2,3,x,x,x,x,x
CCC(=O)N1CCC2(CC1)Oc1ccc(F)cc1C(=O)C21CC(c2cccnc2)=NO1 (stereo not given),x,10,7,-17,78*,-26,6,-27
COc1ccccc1CNC(=O)c1cccc(S(=O)(=O)N2CCN(C)CC2)c1,-13,1,-8,4,10,-45,x,x
O=[N+]([O-])c1cccc(/C=N/n2cnnc2)c1,-8,0,-17,0,77*,-5,26,31*
CC(=O)c1ccc(NC(=O)Nc2ccc3c(c2)N(C)C(=O)CS3)cc1,-6,44*,76*,-1,79*,-15,19,11
CCc1ccc(-c2nc(CN3CCC(C(=O)NCCN(CC)c4ccccc4)CC3)c(C)o2)cc1,-6,25,-4,-18,2,-26,x,x
COCOCCn1cc(CN2CCS(=O)(=O)N(Cc3ccc(-c4ccc(OC)c(OC)c4)cc3)C(CC(C)C)C2=O)nn1 (stereo not given),x,10,26,x,x,x,x,x
CCOC(=O)N1CCN(CC(=O)Nc2ccc(F)c(F)c2)CC1,-7,3,-30,-11,6,-11,x,x
O=[N+]([O-])c1cccc2c(N3CCCC3)ccnc12,-12,4,-12,-5,132*,3,61*,101*
CN1CCN(C2=C(NS(=O)(=O)c3cccs3)C(=O)c3ccccc3C2=O)CC1,-10,0,-14,-4,132*,-11,62*,99*
O=C(/C=C/c1ccc([N+](=O)[O-])cc1)Nc1cccnc1,1,12,5,-14,95*,8,44,27*
c1cncc(-c2nc(NCC3COc4ccccc4O3)c3ccccc3n2)c1 (stereo not given),0,14,54*,-24,95*,21,56*,13
O=C(c1ccc([N+](=O)[O-])cc1[N+](=O)[O-])n1cnc2ccccc21,3,16,52*,-20,108*,-5,44,68*
O=C(CCS(=O)(=O)c1cccc2nonc12)N1CCOCC1,-2,7,1,-8,99*,-3,36,69*
O=C(Nn1cnnc1)c1ccccc1-c1ccccc1,-14,2,-6,11,14,-15,x,x

# Compound activity (PubChem BioAssay)
